Series [1] is described as follows: Dissociation constant, pKa of the compound. It counts as physicochemical.
Series [2] in a line: Lipid/water partition coefficient, log P of the compound. It counts as physicochemical.
Series [3] addresses T1, Prostaglandin G/H synthase 2 (Rattus norvegicus, UniProt P35355).
T1 sequence (P35355 whole entry): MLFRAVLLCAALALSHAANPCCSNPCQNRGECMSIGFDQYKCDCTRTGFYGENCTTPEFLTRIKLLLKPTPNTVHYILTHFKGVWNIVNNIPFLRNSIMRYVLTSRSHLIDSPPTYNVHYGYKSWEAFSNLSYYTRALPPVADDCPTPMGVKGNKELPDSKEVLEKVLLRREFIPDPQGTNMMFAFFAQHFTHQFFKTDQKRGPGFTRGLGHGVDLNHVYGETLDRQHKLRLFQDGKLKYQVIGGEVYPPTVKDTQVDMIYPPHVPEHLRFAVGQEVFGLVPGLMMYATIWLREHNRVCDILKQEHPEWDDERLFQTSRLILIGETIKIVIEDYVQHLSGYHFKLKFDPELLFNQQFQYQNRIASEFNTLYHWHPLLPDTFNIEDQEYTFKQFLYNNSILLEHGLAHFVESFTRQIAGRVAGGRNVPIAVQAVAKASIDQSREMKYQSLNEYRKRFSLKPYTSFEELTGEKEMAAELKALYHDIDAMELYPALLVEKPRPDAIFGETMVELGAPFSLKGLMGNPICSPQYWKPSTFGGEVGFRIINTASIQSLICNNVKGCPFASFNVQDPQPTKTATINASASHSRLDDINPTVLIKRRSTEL
The experiment in a line: Inhibition of COX-2 in rat peritoneal macrophages assessed as reduction in PGE2 production using radiolabelled-arachidonic acid as substrate pretreated for 30 mins followed by substrate addition measured after 30 mins.

The target of series [4] is T2, Prostaglandin G/H synthase 1 (Rattus norvegicus, UniProt Q63921).
T2 sequence (Q63921 whole entry): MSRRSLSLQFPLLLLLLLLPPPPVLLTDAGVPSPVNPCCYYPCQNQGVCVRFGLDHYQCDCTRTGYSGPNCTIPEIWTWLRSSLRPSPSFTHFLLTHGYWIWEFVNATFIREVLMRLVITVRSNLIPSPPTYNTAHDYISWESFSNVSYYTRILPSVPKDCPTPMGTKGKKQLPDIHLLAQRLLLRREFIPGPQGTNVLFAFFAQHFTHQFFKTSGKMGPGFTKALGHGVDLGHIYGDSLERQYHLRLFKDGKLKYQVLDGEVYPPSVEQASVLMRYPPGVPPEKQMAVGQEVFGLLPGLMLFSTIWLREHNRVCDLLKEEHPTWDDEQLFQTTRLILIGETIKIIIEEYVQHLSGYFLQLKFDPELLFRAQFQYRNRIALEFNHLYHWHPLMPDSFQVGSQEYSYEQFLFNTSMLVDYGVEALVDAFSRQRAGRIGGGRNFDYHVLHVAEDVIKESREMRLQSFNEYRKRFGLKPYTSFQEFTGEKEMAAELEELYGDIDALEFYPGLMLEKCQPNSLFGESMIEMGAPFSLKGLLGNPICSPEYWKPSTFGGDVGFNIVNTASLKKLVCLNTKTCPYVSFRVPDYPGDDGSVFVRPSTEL
The experiment in a line: Inhibition of COX-1 in rat peritoneal macrophages assessed as reduction in [125I]-6-Keto-PGF1alpha production using arachidonic acid as substrate pretreated for 30 mins followed by substrate addition measured after 30 mins. In outline: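 Rat peritoneal macrophages were elicited with 5 mL 0.5% gelatin i.p. and harvested after 5 h. Cells were washed, seeded at 1.0 × 10^6/mL and adhered 24 h at 37 °C, 5% CO2, then kept 24 h in 0.5% FCS RPMI-1640. Compounds at several concentrations were added for 30 min, then arachidonic acid for 30 min. 125I-6-keto-PGF1α was read by kit, and IC50 was taken as the concentration halving radioactivity.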

Series [5] can be described thus: Selectivity index, ratio of IC50 for COX1 in rat peritoneal macrophages to IC50 for COX2 in rat peritoneal macrophages. In outline: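 Both IC50s come from gelatin-elicited rat peritoneal macrophages given 0.5% FCS RPMI-1640 for 24 h, then compound for 30 min and arachidonic acid for 30 min. COX-1 was read as 125I-6-keto-PGF1α. For COX-2, cells first had 10% FCS for 1 h, a PBS rinse and […] LPS for 8 h, and supernatant PGE2 was read. Each IC50 is the concentration halving radioactivity.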

Series [6] has as its system Rattus norvegicus. The series can be described thus: In-vivo inhibition of COX2 in rat at 20 mg/kg measured after 60 mins. Particulars: 1 h. In kind it is functional.
The subject of series [7] is Rattus norvegicus. The experiment in a line: In-vivo inhibition of COX2 in rat at 20 mg/kg measured after 120 mins. In kind it is functional. The note with it: 2 h.
Series [8] has as its system Rattus norvegicus. The series can be described thus: In-vivo inhibition of COX2 in rat at 20 mg/kg measured after 90 mins. It counts as functional. The note with it: 1.5 h.
Series [9] has as its system Rattus norvegicus. The experiment in a line: In-vivo inhibition of COX2 in rat at 20 mg/kg measured after 40 mins. It counts as functional.
Series [10] concerns Rattus norvegicus. The experiment in a line: Anti-inflammatory activity in rat assessed as reduction in PGE2 release at 20 mg/kg measured after 2 hrs. It counts as functional, organism-based.
For series [11], the system named is Rattus norvegicus. The experiment in a line: In-vivo inhibition of COX2 in rat at 20 mg/kg measured after 20 mins. It counts as functional.

The source made the active and inactive calls. The rule behind the calls is not given here.

The term pKa denotes the pH at which an ionisable group is half protonated. Read a low pKa as a stronger acid or weaker base. A word on the logP: it is the decadic logarithm of the partition coefficient of the neutral form, usually between octanol and water. Low values mean a more hydrophilic compound, high ones a more lipophilic compound. As usually defined, the IC50 is the midpoint of a concentration-inhibition curve. On to `CN1C=CN(C2SC(C(Cl)(Cl)Cl)=CN2c2ccc(S(N)(=O)=O)cc2)C=C1` (stereo not given), for which the pKa in [1] stood at 7.76. In addition, the logP in series [2] was found to be 3.13. The values for the IC50 in series [3] and in [4] were 11.6 µM and 88.6 µM, respectively. Moreover, in series [5], the “Ratio IC50” value is on record as 7.7.
What is called inhibition in vivo is the share of the control response that was lost under treatment. High values mean a strong effect, low ones a weak effect. Consider `CN1C=CN(C2OC(C(Cl)(Cl)Cl)=CN2c2ccc(S(N)(=O)=O)cc2)C=C1` (stereo not given), for which the pKa in [1] is 7.55. Besides, the inhibition in vivo at 20 mg/kg is 85.9% in the series with Rattus norvegicus [6]; 97.9% in the series with Rattus norvegicus [7]; 95.4% with Rattus norvegicus [8]; 60.9% with Rattus norvegicus [9]; 40.6% in the series with Rattus norvegicus [11]. In [2], this compound showed a logP of 2.41. The IC50 in [3] came out at 0.099 µM; in series [4] it was 53.4 µM. For the same compound, in the series with Rattus norvegicus [10], the outcome was Active. Further, the “Ratio IC50” value in series [5] is given as 539.3.
`CN1C=CC(C2OC(C(Cl)(Cl)Cl)=CN2c2ccc(S(N)(=O)=O)cc2)C=C1` (stereo not given) showed a pKa in [1] of 7.63. Further, the logP in [2] came out at 2.78. Moreover, the IC50 in [3] was 13.7 µM; in [4] it was 83.1 µM. Further, the “Ratio IC50” value in series [5] worked out at 6.1.
In [1], `CN1C=CC(C2SC(C(F)(F)F)=CN2c2ccc(S(N)(=O)=O)cc2)C=C1` (stereo not given) displayed a pKa of 7.62. Moreover, in series [2], the logP is 2.77. Further, the IC50 in series [3] came to 8.08 µM; in [4] it was 80.5 µM. For the same compound, the “Ratio IC50” value in series [5] was found to be 10.
Consider `CC1=CN(c2ccc(S(N)(=O)=O)cc2)C(C2C=CN(C)C=C2)N1` (stereo not given), for which, in the series with Rattus norvegicus [10], the result was Active.
Compound `CN1C=CC(C2OC(C(F)(F)F)=CN2c2ccc(S(N)(=O)=O)cc2)C=C1` (stereo not given) gave a pKa in series [1] of 7.33. The inhibition in vivo at 20 mg/kg came to 87.5% with Rattus norvegicus [6]; 100% in the series on Rattus norvegicus [7]; 99.6% in the series on Rattus norvegicus [8]; 64.9% in the series with Rattus norvegicus [9]; 44.6% in the series with Rattus norvegicus [11]. In series [2], this compound came in with a logP of 2.05. Moreover, the values for the IC50 in series [3] and in [4] were 0.053 µM and 50.2 µM, respectively. Further, the outcome in the series on Rattus norvegicus [10] was Active. In addition, the “Ratio IC50” value in series [5] amounted to 947.5.
`CN1C=CN(C2NC(C(F)(F)F)=CN2c2ccc(S(N)(=O)=O)cc2)C=C1` (stereo not given): in the series with Rattus norvegicus [10], the result was Active.
With `CC1=CN(c2ccc(S(N)(=O)=O)cc2)C(C2C=CN(C)C=C2)O1` (stereo not given), the pKa in series [1] was determined as 7.09. The logP in series [2] worked out at 1.4. For the same compound, the IC50 stood at 17.4 µM in series [3] and 95.2 µM in series [4]. Also, the “Ratio IC50” value in series [5] came to 5.5.
`CN1C=CC(C2SC(C(Cl)(Cl)Cl)=CN2c2ccc(S(N)(=O)=O)cc2)C=C1` (stereo not given): in [1], the pKa is 8. Besides, the logP in [2] worked out at 3.5. Further, the figures for the half-inhibitory concentration (IC50) in series [3] and in [4] were 12.7 µM and 98.2 µM, respectively. In addition, in [5], the “Ratio IC50” value is given as 7.7.
For the compound `CN1C=CN(C2SC(C(F)(F)F)=CN2c2ccc(S(N)(=O)=O)cc2)C=C1` (stereo not given), in series [1], the pKa amounted to 7.5. For the same compound, the inhibition in vivo at 20 mg/kg with Rattus norvegicus [6] was found to be 86.1%; in the series with Rattus norvegicus [7], 98%; in the series on Rattus norvegicus [8] it was 97.3%; in the series on Rattus norvegicus [9], 63.1%; in the series with Rattus norvegicus [11], 42.5%. The same compound gave a logP in [2] of 2.38. The IC50 amounted to 0.0793 µM in [3] and 52.4 µM in [4]. In addition, the result in the series on Rattus norvegicus [10] was Active. Also, the “Ratio IC50” value in series [5] is 660.3.
For `CC1=CN(c2ccc(S(N)(=O)=O)cc2)C(N2C=CN(C)C=C2)S1` (stereo not given), in series [1], the pKa was found to be 7.2. Also, the logP in series [2] is 1.75. Also, the results for the IC50 in series [3] and in series [4] were 16.4 µM and 76.9 µM, respectively. Moreover, the “Ratio IC50” value in series [5] is on record as 4.8.
`CC1=CN(c2ccc(S(N)(=O)=O)cc2)C(C2C=CN(C)C=C2)S1` (stereo not given) had a pKa in series [1] of 7.39. Besides, the logP in series [2] stood at 2.12. For the same compound, the figures for the IC50 in series [3] and in series [4] were 1.53 µM and 56.9 µM, respectively. For the same compound, the “Ratio IC50” value in [5] worked out at 37.1.
Turning to `Cc1ccc(-c2cc(C(F)(F)F)nn2-c2ccc(S(N)(=O)=O)cc2)cc1` [CELECOXIB], the inhibition in vivo at 20 mg/kg is 89.1% in the series with Rattus norvegicus [6]; 100% in the series with Rattus norvegicus [7]; 100% in the series on Rattus norvegicus [8]; 68.4% with Rattus norvegicus [9]; 45.3% with Rattus norvegicus [11].
Turning to `CC1=CN(c2ccc(S(N)(=O)=O)cc2)C(N2C=CN(C)C=C2)O1` (stereo not given), the pKa in series [1] was 7.01. For the same compound, in [2], the logP amounted to 1.04. For the same compound, the half-inhibitory concentration (IC50) in series [3] is 20.1 µM; in series [4] it was 98.5 µM. Moreover, in series [5], the “Ratio IC50” value is on record as 4.9.
For `CN1C=CN(C2OC(C(F)(F)F)=CN2c2ccc(S(N)(=O)=O)cc2)C=C1` (stereo not given) the same measures were 7.18, 1.68, 1.27 µM, 55.6 µM and 43.8.

These data come from ChEMBL document CHEMBL4043129, “Design, synthesis and bioactivities of Celecoxib analogues or derivatives” (Bioorg Med Chem, 2017).
